Measurements as given in ChEMBL document CHEMBL1275449, “Potent in vitro antifungal activities of naturally occurring acetylenic acids” (Antimicrob Agents Chemother, 2008).
≈ marks a conversion by molar mass, not a printed value. Calls of active or inactive are those of the source. No cut-off for these calls is given here.

What was measured:
Candida tropicalis = test: Antifungal activity against Candida tropicalis ATCC 750 after 48 hrs by CLSI method; type: functional, organism-based; details: ATCC 750, 48 h
Outline: (§1)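 Yeast suspensions made from 3-5 colonies off 24-72 h SD agar plates in saline. They were diluted by OD630 standard curve in RPMI 1640 (0.2% dextrose, 0.03% glutamine, 0.165 M MOPS, pH 7.0) to 1.5 × 10³ CFU/ml. Twofold dilutions (11 concentrations, 20% DMSO-saline) run in duplicate. OD530 read before and after 35°C, 48 h. Line values are top test concentrations; no-growth endpoints give MIC/MFC.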

Candida albicans [1] = test: Antifungal activity against Candida albicans ATCC 200955 after 48 hrs by CLSI method; type: functional, organism-based; details: ATCC 200955, 48 h
Outline: (§2)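 CLSI broth microdilution. Colonies from 24–72 h SD agar suspended in saline and sized by OD630 standard curve. Inoculum 1.5 × 10³ CFU/ml (final) in RPMI 1640 (0.2% dextrose, 0.03% glutamine, 0.165 M MOPS, pH 7.0). Twofold dilutions (11 levels) from 20% DMSO-saline, in duplicate. 35°C for 48 h, OD530 read before and after. IC50 fitted from % growth. MIC: no detectable growth. MFC: subculture onto SD agar.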

[2] = test system: Trichophyton mentagrophytes; test: Antifungal activity against Trichophyton mentagrophytes ATCC 9533 at 16.5 uM after 5 days by CLSI method; type: functional, organism-based
Candida albicans [3] = test: Antifungal activity against Fluconazole resistant Candida albicans clinical isolate 17 after 48 hrs by CLSI method; type: functional, organism-based; outline: as §2
Pichia kudriavzevii = test: Antifungal activity against Candida krusei ATCC 6258 after 48 hrs by CLSI method; type: functional, organism-based; details: ATCC 6258, 48 h
Outline: (§3)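 Candida inocula came from 24–72-h SD agar colonies suspended in saline. They were diluted by OD630 standard curve into RPMI 1640 (0.2% dextrose, 0.03% glutamine, 0.165 M MOPS, pH 7.0) to 1.5 × 10³ CFU/ml. Compounds were run as 11 twofold dilutions in 20% DMSO-saline, in duplicate, at 35°C for 48 h, with OD530 read before and after. Percent growth at the top concentration, IC50, MIC, and MFC (SD agar plating) were derived.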

Candida albicans [4] = test: Antifungal activity against Candida albicans ATCC 14053 after 48 hrs by CLSI method; type: functional, organism-based; details: ATCC 14053, 48 h; outline: as §2
Candida albicans [5] = test: Antifungal activity against Candida albicans ATCC 32354 after 48 hrs by CLSI method; type: functional, organism-based; details: ATCC 32354, 48 h; outline: as §2
Aspergillus fumigatus [6] = test: Antifungal activity against Aspergillus fumigatus ATCC 90906 at 16.5 uM after 48 hrs by CLSI method; type: functional, organism-based
Candida albicans [7] = test: Antifungal activity against Candida albicans ATCC 90028 after 48 hrs by CLSI method; type: functional, organism-based; details: ATCC 90028, 48 h; outline: as §2
Nakaseomyces glabratus = test: Antifungal activity against Candida glabrata ATCC 90030 after 48 hrs by CLSI methodCandida glabrata; type: functional, organism-based; details: ATCC 90030, 48 h; outline: as §3
Aspergillus fumigatus [8] = test: Antifungal activity against Aspergillus fumigatus ATCC 204305 at 16.5 uM after 48 hrs by CLSI method; type: functional, organism-based
Candida albicans [9] = test: Antifungal activity against Candida albicans ATCC 60193 after 48 hrs by CLSI method; type: functional, organism-based; details: ATCC 60193, 48 h; outline: as §2
Aspergillus niger = test: Antifungal activity against Aspergillus niger ATCC 16404 at 16.5 uM after 48 hrs by CLSI method; type: functional, organism-based
Candida albicans [10] = test: Antifungal activity against Fluconazole resistant Candida albicans clinical isolate 1 after 48 hrs by CLSI method; type: functional, organism-based; outline: as §2
Aspergillus fumigatus [11] = test: Antifungal activity against Aspergillus fumigatus ATCC 90906 after 48 h by CLSI method; details: ATCC 90906, 48 h
Cryptococcus neoformans [12] = test: Antifungal activity against Cryptococcus neoformans ATCC 90113 after 72 hrs by CLSI method; type: functional, organism-based; details: ATCC 90113, 72 h
Outline: (§4)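 SD broth replaced RPMI because growth in RPMI was poor; other CLSI conditions were kept. Inoculum was 1.5 × 10³ CFU/ml from colonies on SD agar, checked by plating. Twofold serial dilutions (11 concentrations) in 20% DMSO-saline were tested in duplicate. OD530 was read before and after incubation at 35°C for 72 h. Percent growth gave IC50; the MIC is the lowest concentration with no detectable growth.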

[13] = test system: Trichophyton mentagrophytes; test: Antifungal activity against Trichophyton mentagrophytes ATCC MYA-4439 by CLSI method; type: functional, organism-based
Outline: (§5)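 Growth scraped from 1- to 6-week-old potato dextrose slants and filtered through Miracloth. Diluted in 5% Alamar blue-RPMI 1640 (MOPS pH 7.0) to 2.7 × 10⁴ CFU/ml. Eleven twofold dilutions in duplicate. Fluorescence at 544 nm excitation/590 nm emission read before and after 35°C, 5 days. IC50 fitted from percent growth. MIC taken as no detectable growth; MFC from clear or blue wells plated on PD agar.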

Trichophyton rubrum [14] = test: Antifungal activity against Trichophyton rubrum ATCC MYA-4438 by CLSI method; type: functional, organism-based; outline: as §5
[15] = test system: Trichophyton mentagrophytes; test: Antifungal activity against Trichophyton mentagrophytes ATCC 9533 by CLSI method; type: functional, organism-based; outline: as §5
[16] = test system: Trichophyton mentagrophytes; test: Antifungal activity against Trichophyton mentagrophytes ATCC MYA-4439 at 16.5 uM after 5 days by CLSI method; type: functional, organism-based
Trichophyton rubrum [17] = test: Antifungal activity against Trichophyton rubrum ATCC 10218 at 16.5 uM after 5 days by CLSI method; type: functional, organism-based
Cryptococcus neoformans [18] = test: Antifungal activity against Cryptococcus neoformans ATCC 66031 after 72 hrs by CLSI method; type: functional, organism-based; details: ATCC 66031, 72 h; outline: as §4
Candida parapsilosis [19] = test: Antifungal activity against Candida parapsilosis ATCC 22019 after 48 hrs by CLSI method; type: functional, organism-based; details: Lodderomyces parapsilosis, ATCC 22019, 48 h; outline: as §1
Aspergillus flavus = test: Antifungal activity against Aspergillus flavus ATCC 204304 at 16.5 uM after 48 hrs by CLSI method; type: functional, organism-based
Trichophyton rubrum [20] = test: Antifungal activity against Trichophyton rubrum ATCC MYA-4438 at 16.5 uM after 5 days by CLSI method; type: functional, organism-based
Candida parapsilosis [21] = test: Antifungal activity against Candida parapsilosis ATCC 22019 at 16.5 uM after 48 hrs by CLSI method; type: functional, organism-based; outline: as §1

For CC[C@H](C)C[C@H](C)CCCCCCCCC(=O)N[C@H]1C[C@@H](O)[C@@H](NCCN)NC(=O)[C@@H]2[C@@H](O)CCN2C(=O)[C@H]([C@H](O)CCN)NC(=O)[C@H]([C@H](O)[C@@H](O)c2ccc(O)cc2)NC(=O)[C@@H]2C[C@@H](O)CN2C(=O)[C@H]([C@@H](C)O)NC1=O [CASPOFUNGIN], the IC50 (Candida tropicalis) was 60 nM, the MFC (Candida tropicalis) was 0.26 µM (≈ 0.284 µg/mL) and the MIC (Candida tropicalis) was 0.1 µM (≈ 0.109 µg/mL). The IC50 (Candida albicans [1]) was 50 nM, the MFC (Candida albicans [1]) was 0.13 µM (≈ 0.142 µg/mL) and the MIC (Candida albicans [1]) was 0.13 µM (≈ 0.142 µg/mL). The Activity [2] was “inactive”, the IC50 (Candida albicans [3]) was 40 nM and the MFC (Candida albicans [3]) was 0.26 µM (≈ 0.284 µg/mL). For the same compound, the MIC (Candida albicans [3]) was 0.13 µM (≈ 0.142 µg/mL), the IC50 (Pichia kudriavzevii) was 100 nM and the MFC (Pichia kudriavzevii) was 1 µM (≈ 1.09 µg/mL). For the same compound, the MIC (Pichia kudriavzevii) was 0.4 µM (≈ 0.437 µg/mL), the IC50 (Candida albicans [4]) was 50 nM and the MFC (Candida albicans [4]) was 0.26 µM (≈ 0.284 µg/mL). For the same compound, the MIC (Candida albicans [4]) was 0.1 µM (≈ 0.109 µg/mL), the IC50 (Candida albicans [5]) was 70 nM and the MFC (Candida albicans [5]) was 1.03 µM (≈ 1.13 µg/mL). For the same compound, the MIC (Candida albicans [5]) was 0.13 µM (≈ 0.142 µg/mL), the Activity (Aspergillus fumigatus [6]) was “inactive” and the IC50 (Candida albicans [7]) was 60 nM. The MFC (Candida albicans [7]) was 0.26 µM (≈ 0.284 µg/mL), the MIC (Candida albicans [7]) was 0.19 µM (≈ 0.208 µg/mL) and the IC50 (Nakaseomyces glabratus) was 50 nM. The MFC (Nakaseomyces glabratus) was 0.26 µM (≈ 0.284 µg/mL), the MIC (Nakaseomyces glabratus) was 0.13 µM (≈ 0.142 µg/mL) and the Activity (Aspergillus fumigatus [8]) was “inactive”. It also gave an IC50 (Candida albicans [9]) of 30 nM, an MFC (Candida albicans [9]) of 0.52 µM (≈ 0.569 µg/mL) and an MIC (Candida albicans [9]) of 0.1 µM (≈ 0.109 µg/mL). For the same compound, the Activity (Aspergillus niger) was “inactive”, the IC50 (Candida albicans [10]) was 50 nM and the MFC (Candida albicans [10]) was 0.26 µM (≈ 0.284 µg/mL). For the same compound, the MIC (Candida albicans [10]) was 0.1 µM (≈ 0.109 µg/mL), the IC50 (Aspergillus fumigatus [11]) was 200 nM and the MIC (Aspergillus fumigatus [11]) was 16.5 µM (≈ 18 µg/mL). The IC50 (Cryptococcus neoformans [12]) was 400 nM, the MFC (Cryptococcus neoformans [12]) was 2.1 µM (≈ 2.3 µg/mL) and the MIC (Cryptococcus neoformans [12]) was 1 µM (≈ 1.09 µg/mL). It also gave an IC50 [13] of 200 nM, an IC50 (Trichophyton rubrum [14]) of 60 nM and an MIC (Trichophyton rubrum [14]) of 0.1 µM (≈ 0.109 µg/mL). The IC50 [15] was 300 nM, the Activity [16] was “inactive” and the Activity (Trichophyton rubrum [17]) was “inactive”. The IC50 (Cryptococcus neoformans [18]) was 100 nM, the MFC (Cryptococcus neoformans [18]) was 1 µM (≈ 1.09 µg/mL) and the MIC (Cryptococcus neoformans [18]) was 0.5 µM (≈ 0.547 µg/mL). The IC50 (Candida parapsilosis [19]) was 200 nM, the MIC (Candida parapsilosis [19]) was 0.5 µM (≈ 0.547 µg/mL) and the Activity (Aspergillus flavus) was “inactive”. For the same compound, the Activity (Trichophyton rubrum [20]) was “inactive” and the Activity (Candida parapsilosis [21]) was “inactive”.
